Source: ChEMBL document CHEMBL1955770, “Inhibition of S/G2 phase CDK4 reduces mitotic fidelity” (J Biol Chem, 2006)
The source made the active and inactive calls. The rule behind the calls is not given here.

Assays:
[1] = tested on: A2058; experiment: Cell cycle arrest in human A2058 cells assessed as accumulation at G1 phase at 2 uM treated 1 hr and measured 8 hr post double hydroxyurea-synchrony release using propidium iodide staining by FACS analysis; type: functional
[2] = tested on: A2058; experiment: Cell cycle arrest in human A2058 cells assessed as time taken to reach peak mitosis at 2 uM treated 1 hr and post double hydroxyurea-synchrony release using propidium iodide staining by FACS analysis; type: functional
[3] = Cell cycle arrest in human SK-MEL-13 cells assessed as accumulation at G2/M phase at 2 uM treated 1 hr and measured 10 hr post double hydroxyurea-synchrony release using propidium iodide staining by FACS analysis (reference value: 70 %); type: functional, cell-based
Outline: (§1)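 SK-Mel-13 cells synchronized with 2 mM hydroxyurea, then treated with 2 μM CDK4 inhibitor or left untreated 1 h after release. Harvested at indicated times post-release, ethanol-fixed, propidium iodide/RNase stained, and DNA content read by FACS. Proportions of G1, S and G2/M cells derived with ModFit.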

[4] = tested on: A2058; experiment: Cell cycle arrest in human A2058 cells assessed as accumulation at S phase at 2 uM treated 1 hr and measured 12 hr post double hydroxyurea-synchrony release using propidium iodide staining by FACS analysis (reference value: 47 %); type: functional
[5] = tested on: HeLa; experiment: Effect on aurora B protein expression in human HeLa cells at 2 uM measured 14 hr post thymidine-synchrony release by immunoblot analysis; type: functional, cell-based
Outline: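 Synchronized HeLa cells given 2 μM CDK4 inhibitor in early S phase and harvested at set times post-release. Lysed in supplemented NETN buffer on ice for 20 min. Lysates run on SDS-PAGE and immunoblotted for survivin, borealin and other chromosomal passenger proteins, with ECL detection. Cyclin D3 served as loading control.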

[6] = tested on: A2058; experiment: Cell cycle arrest in human A2058 cells assessed as accumulation at G1 phase at 2 uM treated 1 hr and measured 12 hr post double hydroxyurea-synchrony release using propidium iodide staining by FACS analysis (reference value: 14 %); type: functional
[7] = tested on: HeLa; experiment: Cell cycle arrest in human HeLa cells assessed as time delay in progression through G2/M phase at 2 uM treated at 4 hr post double thymidine-synchrony release using propidium iodide staining by FACS analysis; type: functional
Outline: (§2)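 Cells harvested at set times post-release, fixed in 70% ethanol, stained with 5 μg/ml propidium iodide plus 0.5 mg/ml RNase A, and analysed by flow cytometry. Cell-cycle phase fractions calculated by ModFit.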

[8] = tested on: HeLa; experiment: Cell cycle arrest in human HeLa cells assessed as accumulation at G2/M phase at 2 uM treated 2 hr and measured 10 hr post double thymidine-synchrony release using propidium iodide staining by FACS analysis (reference value: 31 %); type: functional; outline: as §2
[9] = tested on: HeLa; experiment: Cell cycle arrest in synchronized human HeLa cells assessed as inhibition of cytokinesis at 2 uM by time-lapse microscopy; type: functional
[10] = biological target: Cyclin-dependent kinase 2/cyclin E1 (Homo sapiens, UniProt P24941); experiment: Inhibition of human CDK2-GST-tagged cyclin E using his-tagged Rb as substrate after 30 mins by scintillation counting method; type: protein-complex assay
[11] = tested on: HeLa; experiment: Cell cycle arrest at G2 phase in human HeLa cells assessed as effect on CCNB1 accumulation at 2 uM treated at early S phase measured after 6-14 hr post thymidine-synchrony release by immunoblot method; type: functional, cell-based
Outline: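 HeLa cells synchronized by double thymidine block and released, treated with 2 μM inhibitor in early S phase, or left untreated. Harvested at set times after release, lysed in NETN with phosphatase and protease inhibitors, run on SDS-PAGE and immunoblotted for cyclin B1 and phosphotyrosine 15 CDK1/2, with cyclin D3 as loading control. Detection by HRP secondary and ECL.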

[12] = biological target: Cyclin-dependent kinase 1/cyclin B1 (Homo sapiens, UniProt P06493); experiment: Inhibition of human CDK1-GST-tagged cyclin B using his-tagged Rb as substrate after 30 mins by scintillation counting method; type: protein-complex assay
[13] = tested on: COLO 205; experiment: Toxicity in human COLO205 cells at IC50 after 3 days by MTT assay; type: cell-based; settings: colo 205, 72 h
[14] = tested on: HCT-116; experiment: Toxicity in human HCT116 cells at 8 uM by MTT assay; type: cell-based; settings: hct-116, 8 µM
[15] = tested on: HeLa; experiment: Cell cycle arrest in human HeLa cells assessed as accumulation at G2/M phase at 2 uM treated 6 hr and measured 10 hr post double thymidine-synchrony release using propidium iodide staining by FACS analysis (reference value: 31 %); type: functional; outline: as §2
[16] = tested on: HeLa; experiment: Cell cycle arrest in human HeLa cells assessed as accumulation at G1 phase at 2 uM treated 6 hr and measured 10 hr post double thymidine-synchrony release using propidium iodide staining by FACS analysis (reference value: 68 %); type: functional
[17] = tested on: NCI-H460; experiment: Toxicity in human H460a cells at 8 uM by MTT assay; type: cell-based; settings: nci-h460, 8 µM
[18] = tested on: MDA-MB-435; experiment: Toxicity in human MDA-MB-435 cells at 8 uM by MTT assay; type: cell-based; settings: mda-mb-435, 8 µM
[19] = biological target: Cyclin-dependent kinase 4 (Homo sapiens) (UniProt P11802); experiment: Inhibition of CDK4-mediated Rb phosphorylation at ser 795 in human HCT116 cells at IC90 after 24 hrs by immunoblot analysis; type: cell-based; settings: HCT-116
Outline: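 Asynchronous HCT-116 cells (DMEM, 3 mM HEPES, 10% serum, 37 °C, 5% CO₂) were given increasing inhibitor doses for 4 or 24 h. Lysis in NETN with phosphatase and protease inhibitors, then SDS-PAGE, nitrocellulose transfer and immunoblot for phospho-Rb (Ser-795) with HRP secondary and chemiluminescence.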

[20] = tested on: RKO; experiment: Toxicity in human RKO cells at IC50 after 3 days by MTT assay; type: cell-based; settings: 72 h
[21] = tested on: HeLa; experiment: Cell cycle arrest in Rb-deficient human HeLa cells assessed as accumulation at sub-diploid phase at 2 uM after 24 hrs by FACS analysis; type: functional
Outline: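 Ethanol-fixed cells stained with propidium iodide/RNase A, DNA content read by FACS, phase and sub-diploid fractions calculated with ModFit.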

[22] = tested on: A2058; experiment: Cell cycle arrest in human A2058 cells assessed as accumulation at S phase at 2 uM treated 1 hr and measured 10 hr post double hydroxyurea-synchrony release using propidium iodide staining by FACS analysis (reference value: 35 %); type: functional
[23] = tested on: MDA-MB-453; experiment: Toxicity in human MDA-MB-453 cells at IC50 after 3 days by MTT assay; type: cell-based; settings: mda-mb-453, 72 h
[24] = Cell cycle arrest in human SK-MEL-13 cells assessed as time taken to reach peak mitosis at 2 uM treated 1 hr and post double hydroxyurea-synchrony release using propidium iodide staining by FACS analysis; type: functional, cell-based; outline: as §1
[25] = tested on: HeLa; experiment: Cell cycle arrest in human HeLa cells assessed as accumulation at S phase at 2 uM treated 6 hr and measured 8 hr post double thymidine-synchrony release using propidium iodide staining by FACS analysis (reference value: 8 %); type: functional; outline: as §2
[26] = tested on: MDA-MB-435; experiment: Antiproliferative activity against human MDA-MB-435 cells assessed as inhibition of S phase after 48 hrs by MTT assay; type: functional, cell-based; settings: MDA-MB-435, 48 h
Outline: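 Cells grown in DMEM with 3 mM HEPES and 10% Serum Supreme at 37 °C, 5% CO2. Proliferation read by MTT assay 48 h after drug addition; IC50 given as mean of two separate determinations, each in duplicate.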

Chain of Cyclin-dependent kinase 1/cyclin B1 (P06493 whole entry): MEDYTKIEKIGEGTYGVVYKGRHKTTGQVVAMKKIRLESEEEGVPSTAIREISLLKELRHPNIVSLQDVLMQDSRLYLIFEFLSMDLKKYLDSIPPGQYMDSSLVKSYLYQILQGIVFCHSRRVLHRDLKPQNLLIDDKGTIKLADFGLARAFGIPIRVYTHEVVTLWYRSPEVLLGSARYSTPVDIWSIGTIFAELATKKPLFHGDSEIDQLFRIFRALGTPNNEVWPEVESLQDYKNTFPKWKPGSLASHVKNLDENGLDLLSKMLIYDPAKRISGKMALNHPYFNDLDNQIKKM
Chain of Cyclin-dependent kinase 1/cyclin B1 (P14635 whole entry, further chain): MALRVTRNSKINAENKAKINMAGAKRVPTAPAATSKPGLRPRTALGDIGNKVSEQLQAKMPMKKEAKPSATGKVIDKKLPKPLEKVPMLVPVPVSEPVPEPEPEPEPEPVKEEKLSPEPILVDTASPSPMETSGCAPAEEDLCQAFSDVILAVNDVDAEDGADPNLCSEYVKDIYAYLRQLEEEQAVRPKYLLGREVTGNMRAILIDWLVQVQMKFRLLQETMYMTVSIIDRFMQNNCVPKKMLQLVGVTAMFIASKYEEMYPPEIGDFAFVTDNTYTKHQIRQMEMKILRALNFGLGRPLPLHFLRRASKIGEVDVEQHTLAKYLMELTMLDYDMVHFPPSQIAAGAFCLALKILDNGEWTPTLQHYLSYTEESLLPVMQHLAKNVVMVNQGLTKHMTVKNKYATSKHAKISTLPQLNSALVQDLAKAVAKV
Chain of Cyclin-dependent kinase 4 (Homo sapiens) (P11802 whole entry): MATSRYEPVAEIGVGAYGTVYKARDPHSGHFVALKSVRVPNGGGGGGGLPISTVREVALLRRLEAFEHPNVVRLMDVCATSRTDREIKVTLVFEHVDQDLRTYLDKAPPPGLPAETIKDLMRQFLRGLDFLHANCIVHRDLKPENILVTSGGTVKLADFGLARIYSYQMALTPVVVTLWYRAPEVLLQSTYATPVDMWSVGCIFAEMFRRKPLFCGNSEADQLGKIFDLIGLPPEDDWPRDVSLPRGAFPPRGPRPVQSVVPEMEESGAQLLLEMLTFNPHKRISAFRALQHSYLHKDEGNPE

| Structure (SMILES) | Activity [1] [%] | Time [2] [h] | Activity [3] [%] | Activity [4] [%] | Activity [5] | Activity [6] [%] | Time [7] [h] | Activity [8] [%] | inhibition at 2 µM [9] [%] | IC50 [10] [µM] | Activity [11] | IC50 [12] [µM] | Activity [13] | Activity [14] | Activity [15] [%] | Activity [16] [%] | Activity [17] | Activity [18] | inhibition [19] | Activity [20] | other results |
| --- | --- | --- | --- | --- | --- | --- | --- | --- | --- | --- | --- | --- | --- | --- | --- | --- | --- | --- | --- | --- | --- |
| CN1CCN(c2ccc(Nc3nc(N)c(C(=O)c4ccc5c(c4)OCCO5)s3)cc2)CC1 | 8 | 10 | 75 | 40 | inactive | 0 | 2 | 90 | 20 | 2.36 | inactive | 3.04 | Toxic | Toxic | 43 | 56 | Toxic | Toxic | Active | Toxic | Activity [21]: 10%; Activity [22]: 36%; Activity [23]: Toxic; TIME [24]: 10 h; Activity [25]: 5%; IC50 [26]: 3.06 µM |
| COc1cccc(C(=O)c2sc(Nc3ccc(N4CCN(C(C)C)CC4)cc3)nc2N)c1 | 8 | 10 | 75 | 40 | inactive | 0 | 2 | 90 | 20 | 4.14 | inactive | 1.97 | Toxic | Toxic | 43 | 56 | Toxic | Toxic | Active | Toxic | Activity [21]: 10%; Activity [22]: 36%; Activity [23]: Toxic; TIME [24]: 10 h; Activity [25]: 5%; IC50 [26]: 1.2 µM |
